Laboratory results taken from ChEMBL document CHEMBL2163240, “Griseusins F and G, spiro-naphthoquinones from a tin mine tailings-derived alkalophilic Nocardiopsis species” (J Nat Prod, 2012).
Values after ≈ are worked out from the molar mass of the structure shown.

What was measured:
Staphylococcus aureus = assay: Antibacterial activity against Staphylococcus aureus ATCC 29213 after overnight incubation by agar well diffusion assay; assay type: functional
Micrococcus luteus = assay: Antibacterial activity against Micrococcus luteus after overnight incubation by agar well diffusion assay; assay type: functional
Bacillus subtilis = assay: Antibacterial activity against Bacillus subtilis after overnight incubation by agar well diffusion assay; assay type: functional
HCT-116 = assay: Cytotoxicity against human HCT116 cells after 24 to 72 hrs by MTT assay; assay type: functional, cell-based
Outline: (§1)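 Cells (from Kunming Medical University) seeded at 5 × 10^4 cells/mL, preincubated 24 h at 37 °C, then given graded concentrations of test chemical in DMSO; cisplatin as positive control. MTT staining after 24, 48 and 72 h, OD 492 nm versus negative control; IC50 = concentration giving 50% cell death, from concentration–viability plot.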

ACHN = assay: Cytotoxicity against human ACHN cells after 24 to 72 hrs by MTT assay; assay type: functional, cell-based; outline: as §1
CFPAC-1 = assay: Cytotoxicity against human CFPAC-1 cells after 24 to 72 hrs by MTT assay; assay type: functional, cell-based; outline: as §1
B16 = assay: Cytotoxicity against mouse B16 cells after 24 to 72 hrs by MTT assay; assay type: functional, cell-based; outline: as §1
[1] = Cytotoxicity against human MDA-MB-435S cells after 24 to 72 hrs by MTT assay; assay type: functional, cell-based; outline: as §1

| SMILES | MIC (Staphylococcus aureus) | MIC (Micrococcus luteus) | MIC (Bacillus subtilis) | IC50 (HCT-116) | IC50 (ACHN) | IC50 (CFPAC-1) | IC50 (B16) | IC50 [1] |
| --- | --- | --- | --- | --- | --- | --- | --- | --- |
| O=C(O)c1cn(C2CC2)c2cc(N3CCNCC3)c(F)cc2c1=O [CIPROFLOXACIN] | 0.28 µg/mL (≈ 0.845 µM) | 1.19 µg/mL (≈ 3.59 µM) | 0.64 µg/mL (≈ 1.93 µM) | – | – | – | – | – |
| CC(=O)C[C@]12C(=O)c3cccc(O)c3C(=O)[C@H]1[C@@]1(O[C@H](C)C[C@H](O)[C@H]1O)O[C@@H]1CC(=O)O[C@@H]12 [GRISEUSIN F] | 0.91 µg/mL (≈ 1.98 µM) | 1.27 µg/mL (≈ 2.76 µM) | 1.65 µg/mL (≈ 3.58 µM) | 700 nM | 550 nM | 640 nM | 430 nM | 820 nM |
| CC(=O)C[C@]12C(=O)c3cccc(O)c3C(=O)[C@H]1[C@@]1(O[C@H](C)CC(=O)[C@H]1O)O[C@@H]1CC(=O)O[C@@H]12 [GRISEUSIN G] | 0.8 µg/mL (≈ 1.75 µM) | 1.47 µg/mL (≈ 3.21 µM) | 1.33 µg/mL (≈ 2.9 µM) | 580 nM | 460 nM | 420 nM | 370 nM | 690 nM |
